Results from ChEMBL document CHEMBL1124123, “Graphics computer-aided receptor mapping as a predictive tool for drug design: development of potent, selective, and stereospecific ligands for the 5-HT1A receptor” (J Med Chem, 1988).

What was measured:
[1] = molecular target: T1, Adrenergic receptor alpha-1 (Rattus norvegicus, UniProt P15823+P23944+P43140); assay: Binding affinity against alpha-1 adrenergic receptor in rat brain membrane using […] as a selective ligand.; format: cell membranes
T1 sequence (P15823 whole entry): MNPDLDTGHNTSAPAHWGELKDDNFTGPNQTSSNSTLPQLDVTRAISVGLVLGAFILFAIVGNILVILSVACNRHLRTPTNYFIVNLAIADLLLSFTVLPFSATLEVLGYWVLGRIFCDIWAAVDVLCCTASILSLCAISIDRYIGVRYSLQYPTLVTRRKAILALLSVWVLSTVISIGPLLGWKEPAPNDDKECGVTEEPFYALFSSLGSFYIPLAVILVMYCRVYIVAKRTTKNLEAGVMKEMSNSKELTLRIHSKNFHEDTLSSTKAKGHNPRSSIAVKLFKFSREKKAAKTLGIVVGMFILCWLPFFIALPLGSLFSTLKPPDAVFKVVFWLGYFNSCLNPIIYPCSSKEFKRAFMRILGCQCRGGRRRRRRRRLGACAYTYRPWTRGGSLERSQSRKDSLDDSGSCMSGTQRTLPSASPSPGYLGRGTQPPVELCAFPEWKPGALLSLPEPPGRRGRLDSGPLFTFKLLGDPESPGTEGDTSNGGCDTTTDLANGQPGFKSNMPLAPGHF
T1 sequence (P23944 whole entry): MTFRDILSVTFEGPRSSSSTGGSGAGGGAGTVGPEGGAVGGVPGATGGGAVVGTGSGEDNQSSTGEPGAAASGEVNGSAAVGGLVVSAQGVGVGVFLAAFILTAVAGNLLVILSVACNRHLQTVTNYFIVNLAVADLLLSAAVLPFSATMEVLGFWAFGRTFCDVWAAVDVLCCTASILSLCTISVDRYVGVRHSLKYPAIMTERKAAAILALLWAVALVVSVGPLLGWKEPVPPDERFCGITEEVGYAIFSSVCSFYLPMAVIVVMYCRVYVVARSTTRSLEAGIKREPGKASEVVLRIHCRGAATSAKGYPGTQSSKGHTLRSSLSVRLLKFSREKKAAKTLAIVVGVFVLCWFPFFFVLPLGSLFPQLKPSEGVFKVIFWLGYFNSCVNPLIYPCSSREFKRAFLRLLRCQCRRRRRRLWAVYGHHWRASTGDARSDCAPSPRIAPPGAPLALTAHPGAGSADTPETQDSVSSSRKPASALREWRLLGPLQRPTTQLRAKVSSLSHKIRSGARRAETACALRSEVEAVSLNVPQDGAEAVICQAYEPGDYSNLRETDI
T1 sequence (P43140 whole entry): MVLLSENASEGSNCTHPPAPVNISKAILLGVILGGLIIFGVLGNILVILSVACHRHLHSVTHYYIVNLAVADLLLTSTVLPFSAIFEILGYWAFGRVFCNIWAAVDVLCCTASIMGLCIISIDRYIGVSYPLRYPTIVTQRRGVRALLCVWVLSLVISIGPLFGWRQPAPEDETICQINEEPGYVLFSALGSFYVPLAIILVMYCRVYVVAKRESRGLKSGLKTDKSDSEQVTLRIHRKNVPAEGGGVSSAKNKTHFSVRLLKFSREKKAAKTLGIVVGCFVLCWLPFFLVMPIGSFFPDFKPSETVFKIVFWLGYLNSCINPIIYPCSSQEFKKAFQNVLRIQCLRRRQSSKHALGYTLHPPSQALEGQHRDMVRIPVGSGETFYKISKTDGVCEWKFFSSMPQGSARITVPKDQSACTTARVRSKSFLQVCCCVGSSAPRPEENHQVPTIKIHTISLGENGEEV
Procedure, shortened: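 Alpha1-adrenergic binding in rat brain, using [3H]prazosin as the radioligand.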

[2] = molecular target: T2, Serotonin 2 (5-HT2) receptor (Rattus norvegicus, UniProt P30994+P08909+P14842); assay: Binding affinity towards 5-hydroxytryptamine 2 receptor in rat brain membrane using […] as a selective ligand.; format: cell membranes
Procedure, shortened: (§1)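 5-HT2 sites in rat brain were labelled with [3H]ketanserin in a radioligand receptor binding assay.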

[3] = molecular target: T3, D(2) dopamine receptor (Rattus norvegicus, UniProt P61169); assay: Binding affinity against Dopamine receptor D2 in rat brain membrane using [3H]domperidone as radioligand.
[4] = molecular target: T4, 5-hydroxytryptamine receptor 1B (Rattus norvegicus, UniProt P28564); assay: Binding affinity against 5-HT1B receptor in rat brain membrane using [3H]-5-HT in the presence of 8-OH-DPAT.
[5] = molecular target: T5, Adrenergic receptor alpha-2 (Rattus norvegicus, UniProt P22086+P19328+P22909); assay: Binding affinity against alpha-2 adrenergic receptor in rat brain membrane using […] as a selective ligand.; format: cell membranes
T5 sequence (P22086 whole entry): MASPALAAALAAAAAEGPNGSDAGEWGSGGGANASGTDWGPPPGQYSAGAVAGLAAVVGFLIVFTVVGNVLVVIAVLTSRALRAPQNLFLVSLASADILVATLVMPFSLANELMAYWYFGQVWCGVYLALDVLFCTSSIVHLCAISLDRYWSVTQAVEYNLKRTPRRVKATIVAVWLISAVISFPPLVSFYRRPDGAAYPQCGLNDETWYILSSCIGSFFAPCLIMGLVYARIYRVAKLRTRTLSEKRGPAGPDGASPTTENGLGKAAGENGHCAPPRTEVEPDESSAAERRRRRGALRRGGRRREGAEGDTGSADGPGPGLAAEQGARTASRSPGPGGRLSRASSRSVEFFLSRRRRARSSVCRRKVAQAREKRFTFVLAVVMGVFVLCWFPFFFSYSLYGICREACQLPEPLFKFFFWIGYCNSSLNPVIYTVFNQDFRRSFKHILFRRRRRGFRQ
T5 sequence (P19328 whole entry): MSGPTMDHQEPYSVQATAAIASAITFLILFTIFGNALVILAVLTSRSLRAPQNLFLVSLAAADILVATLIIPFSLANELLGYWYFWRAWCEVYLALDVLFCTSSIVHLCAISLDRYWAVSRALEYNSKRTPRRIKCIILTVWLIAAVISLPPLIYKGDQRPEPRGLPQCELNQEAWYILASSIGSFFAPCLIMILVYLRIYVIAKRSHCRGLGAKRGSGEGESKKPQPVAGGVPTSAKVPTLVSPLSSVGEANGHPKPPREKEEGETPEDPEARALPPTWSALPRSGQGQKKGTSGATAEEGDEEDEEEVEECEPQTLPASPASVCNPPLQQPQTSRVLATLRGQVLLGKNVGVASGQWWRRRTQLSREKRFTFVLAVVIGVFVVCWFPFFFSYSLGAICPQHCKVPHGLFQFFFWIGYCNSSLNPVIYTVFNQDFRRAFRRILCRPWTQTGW
T5 sequence (P22909 whole entry): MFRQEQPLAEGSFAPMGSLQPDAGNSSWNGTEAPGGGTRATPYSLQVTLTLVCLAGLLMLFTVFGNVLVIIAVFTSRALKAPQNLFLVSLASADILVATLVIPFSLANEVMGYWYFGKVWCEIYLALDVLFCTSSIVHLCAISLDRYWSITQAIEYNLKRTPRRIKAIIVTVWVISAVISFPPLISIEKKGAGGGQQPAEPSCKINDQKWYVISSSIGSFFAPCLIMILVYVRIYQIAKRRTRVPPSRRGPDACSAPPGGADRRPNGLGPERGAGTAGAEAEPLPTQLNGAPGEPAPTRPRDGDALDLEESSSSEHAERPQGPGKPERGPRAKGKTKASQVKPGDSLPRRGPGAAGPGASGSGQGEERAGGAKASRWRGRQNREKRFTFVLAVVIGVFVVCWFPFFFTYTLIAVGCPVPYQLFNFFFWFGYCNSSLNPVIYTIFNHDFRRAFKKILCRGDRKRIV
Procedure, shortened: (§2)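 Alpha2-adrenergic sites in rat brain were labelled with [3H]clonidine for radioligand binding.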

[6] = molecular target: T6, 5-hydroxytryptamine receptor 1A (Rattus norvegicus, UniProt P19327); assay: Binding affinity towards 5-hydroxytryptamine 1A receptor in rat frontal cortex using [3H]8-OH-DPAT as a radioligand; format: tissue-based
T6 sequence (P19327 whole entry): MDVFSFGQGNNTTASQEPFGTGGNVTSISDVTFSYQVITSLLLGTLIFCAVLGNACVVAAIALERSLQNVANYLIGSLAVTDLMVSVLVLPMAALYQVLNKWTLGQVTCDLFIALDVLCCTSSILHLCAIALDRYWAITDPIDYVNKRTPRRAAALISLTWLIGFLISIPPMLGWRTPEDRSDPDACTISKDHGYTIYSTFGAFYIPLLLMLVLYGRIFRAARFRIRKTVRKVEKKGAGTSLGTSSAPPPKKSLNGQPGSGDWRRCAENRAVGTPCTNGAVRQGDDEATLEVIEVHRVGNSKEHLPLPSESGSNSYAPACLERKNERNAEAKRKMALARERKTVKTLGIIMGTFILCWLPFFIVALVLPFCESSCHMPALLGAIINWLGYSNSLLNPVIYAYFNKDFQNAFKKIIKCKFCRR

[7] = molecular target: T6, 5-hydroxytryptamine receptor 1A; assay: Binding affinity towards 5-hydroxytryptamine 1A receptor in rat brain membrane using [3H]8-OH-DPAT as a selective ligand.; format: cell membranes
[8] = molecular target: T3, D(2) dopamine receptor; assay: Binding affinity against Dopamine receptor D2 in rat brain membrane using [3H]-8-OH-DPAT as a selective ligand.; format: cell membranes; conditions: in the assay text read “[3H]domperidone as radioligand” for “[3H]-8-OH-DPAT as a selective ligand”
Procedure, shortened: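 D2 receptor binding in rat brain, using [3H]domperidone as the radioligand.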

[9] = molecular target: T5, Adrenergic receptor alpha-2; assay: Binding affinity against alpha-2 adrenergic receptor in rat brain membrane using […].; format: cell membranes; procedure, shortened: as §2
[10] = molecular target: T4, 5-hydroxytryptamine receptor 1B; assay: Binding affinity against 5-HT1B receptor in rat frontal cortex using [3H]-5-HT in presence of 0.1 uM […]; format: tissue-based
[11] = molecular target: T2, Serotonin 2 (5-HT2) receptor; assay: (§3) Binding affinity towards 5-hydroxytryptamine 2 receptor in rat frontal cortex using [3H]ketanserin as radioligand
[12] = molecular target: T2, Serotonin 2 (5-HT2) receptor; assay: as §3; format: tissue-based; procedure, shortened: as §1
[13] = molecular target: T4, 5-hydroxytryptamine receptor 1B; assay: Binding affinity towards 5-HT1B receptor in rat brain membrane using [3H]8-OH-DPAT as a selective ligand.; format: cell membranes

T4 sequence (P28564 whole entry): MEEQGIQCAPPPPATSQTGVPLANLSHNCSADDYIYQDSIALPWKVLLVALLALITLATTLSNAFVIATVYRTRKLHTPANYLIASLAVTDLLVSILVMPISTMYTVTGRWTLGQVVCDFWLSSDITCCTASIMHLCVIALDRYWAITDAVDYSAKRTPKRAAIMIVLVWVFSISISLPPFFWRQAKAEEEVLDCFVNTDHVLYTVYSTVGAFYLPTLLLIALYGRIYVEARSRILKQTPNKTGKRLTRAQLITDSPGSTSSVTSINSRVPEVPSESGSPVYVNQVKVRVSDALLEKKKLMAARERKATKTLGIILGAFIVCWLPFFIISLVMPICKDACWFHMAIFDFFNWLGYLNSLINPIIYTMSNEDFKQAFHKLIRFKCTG
T3 sequence (P61169 whole entry): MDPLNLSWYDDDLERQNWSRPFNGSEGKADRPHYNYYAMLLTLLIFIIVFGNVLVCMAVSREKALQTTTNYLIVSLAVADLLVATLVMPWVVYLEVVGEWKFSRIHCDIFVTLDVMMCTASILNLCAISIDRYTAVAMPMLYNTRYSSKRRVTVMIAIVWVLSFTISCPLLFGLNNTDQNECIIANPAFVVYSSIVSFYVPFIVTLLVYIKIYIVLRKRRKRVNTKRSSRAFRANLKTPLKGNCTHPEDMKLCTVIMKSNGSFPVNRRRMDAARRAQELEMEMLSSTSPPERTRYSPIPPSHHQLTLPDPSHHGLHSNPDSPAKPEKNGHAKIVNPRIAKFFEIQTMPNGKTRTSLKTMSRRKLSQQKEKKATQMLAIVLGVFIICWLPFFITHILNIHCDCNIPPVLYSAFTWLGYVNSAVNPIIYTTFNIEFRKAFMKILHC

Log IC50 [1]	Log IC50 [2]	IC50 [4] [nM]	Log IC50 [5]	IC50 [6] [nM]	IC50 [8] [nM]	Structure (SMILES)	IC50 [7] [nM]	further results
-5.2	-5.9	3160	< -5	794	–	O=C1CC2(CCCC2)CC(=O)N1CCCCNCC1COc2c(ccc3ccccc23)O1 (stereo unspecified)	–	IC50 [3]: 316 nM
-5.3	–	–	–	–	–	O=C1CC2(CCCC2)CC(=O)N1CCCCNCC1COc2cc3ccccc3cc2O1 (stereo unspecified)	316	–
-7.2	-6.1	5010	–	–	2510	O=C1CC2(CCCC2)CC(=O)N1CCCCNC[C@@H]1COc2ccccc2O1	20	Log IC50 [9]: -6.2
-8	-6.7	794	-6.3	0.631	79.4	O=C1CC2(CCCC2)CC(=O)N1CCCCNC[C@H]1COc2ccccc2O1	–	–
-7.8	-6.2	631	-6.4	0.794	158	O=C1CC2(CCCC2)CC(=O)N1CCCCNCC1COc2ccccc2O1 (stereo unspecified)	–	–
-6.1	-6.8	398	< -5	5.01	158	O=C1CC2(CCCC2)CC(=O)N1CCCCNCC1COc2ccc3ccccc3c2O1 (stereo unspecified)	–	–
–	–	–	–	–	–	CSc1ccc2c(c1)[C@H](N1CCN(C)CC1)Cc1ccccc1S2	851	IC50 [10]: 3240 nM; Log IC50 [11]: -8.25
–	–	–	–	–	–	CCCN(CCC)C1CCc2cccc(O)c2C1 (stereo unspecified) [8-OH-DPAT]	–	Log IC50 [11]: -5
–	–	–	–	–	–	O=C(CCCN1CCC2(CC1)C(=O)NCN2c1ccccc1)c1ccc(F)cc1 [SPIPERONE]	123	IC50 [10]: 1000 nM

Structure (SMILES)	Log IC50 [1]	Log IC50 [2]	IC50 [4] [nM]	Log IC50 [5]	IC50 [6] [nM]	IC50 [8] [nM]	IC50 [7] [nM]	further results
CSc1ccc2c(c1)[C@@H](N1CCN(C)CC1)Cc1ccccc1S2	–	–	–	–	95.5	–	–	Log IC50 [12]: -8.2; IC50 [13]: 182 nM
